Measurements published in ChEMBL document CHEMBL1137710, “Synthesis and in vitro antitumor activity of new quinoxaline derivatives” (2009).

How the values were obtained:
Type in all cases: functional
K562 = assay: Growth inhibition of human K562 cells after 48 hrs by sulforhodamine B assay; settings: K562, 48 h
Procedure, shortened: (§1)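 NCI 60-human-tumor-cell-line panel, with compounds tested over a 5-log dose range. Values are taken from dose-response curves as log10 molar concentrations: GI50 is 50% net growth inhibition, TGI is total growth inhibition, and LC50 is 50% net cell death.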

MDA-MB-435 = assay: Growth inhibition of human MDA-MB-435 cells after 48 hrs by sulforhodamine B assay; settings: MDA-MB-435, 48 h; procedure, shortened: as §1
SNB-19 = assay: Growth inhibition of human SNB19 cells after 48 hrs by sulforhodamine B assay; settings: SNB-19, 48 h
Procedure, shortened: (§2)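 Run in the NCI 60-human-tumour-cell-line panel, tested over a 5-log dose range. Dose–response curves gave three values per cell line, each as a log10 molar concentration: GI50 (50% inhibition of net cell growth), TGI (total inhibition of net growth) and LC50 (50% net cell death). The mean graph midpoint is the arithmetic mean over all lines, with insensitive lines entered at the highest concentration tested.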

MCF7 [1] = assay: Growth inhibition of human MCF7 cells after 48 hrs by sulforhodamine B assay; settings: MCF7, 48 h; procedure, shortened: as §1
NCI/ADR-RES = assay: Growth inhibition of human NCI/ADR-RES cells after 48 hrs by sulforhodamine B assay; procedure, shortened: as §1
NCI-H460 = assay: Anticancer activity against human NCI-H460 cells assessed as cell growth at 100 uM after 48 hrs by sulforhodamine B assay; settings: NCI-H460, 48 h, read-out: Activity
MCF7 [2] = assay: Anticancer activity against human MCF7 cells assessed as cell growth at 100 uM after 48 hrs by sulforhodamine B assay; settings: MCF7, 48 h, read-out: Activity
M14 = assay: Growth inhibition of human M14 cells after 48 hrs by sulforhodamine B assay; settings: M14, 48 h; procedure, shortened: as §1
CAKI-1 = assay: Growth inhibition of human Caki1 cells after 48 hrs by sulforhodamine B assay; settings: CAKI-1, 48 h; procedure, shortened: as §1
HL-60(TB) = assay: Growth inhibition of human HL-60(TB) cells after 48 hrs by sulforhodamine B assay; settings: HL-60, 48 h
Procedure, shortened: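 Tested only on compounds active in a three-line prescreen, in the NCI 60-human-tumour-cell-line panel over a 5-log dose range. Values come from dose–response curves as log10 molar GI50, the concentration inhibiting 50% net cell growth. Log10 TGI (total growth inhibition) and log10 LC50 (50% net cell death) were derived too. Mean graph midpoints include insensitive lines at the highest concentration tested.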

IGROV-1 = assay: Growth inhibition of human IGROV1 cells after 48 hrs by sulforhodamine B assay; settings: IGROV-1, 48 h; procedure, shortened: as §1
OVCAR-4 = assay: Growth inhibition of human OVCAR4 cells after 48 hrs by sulforhodamine B assay; settings: OVCAR-4, 48 h; procedure, shortened: as §1
SF-268 [3] = assay: Growth inhibition of human SF268 cells after 48 hrs by sulforhodamine B assay; settings: SF-268, 48 h; procedure, shortened: as §1
786-0 = assay: Growth inhibition of human 786-0 cells after 48 hrs by sulforhodamine B assay; settings: 786-0, 48 h; procedure, shortened: as §1
U-251 = assay: Growth inhibition of human U251 cells after 48 hrs by sulforhodamine B assay; settings: U-251, 48 h; procedure, shortened: as §2
PC-3 = assay: Growth inhibition of human PC3 cells after 48 hrs by sulforhodamine B assay; settings: PC-3, 48 h; procedure, shortened: as §1
NCI-H322M = assay: Growth inhibition of human NCI-H322M cells after 48 hrs by sulforhodamine B assay; procedure, shortened: as §1
[4] = Growth inhibition of human Hs 578T cells after 48 hrs by sulforhodamine B assay; procedure, shortened: as §1
[5] = Growth inhibition of human […] cells after 48 hrs by sulforhodamine B assay; procedure, shortened: as §1
UACC-62 = assay: Growth inhibition of human UACC62 cells after 48 hrs by sulforhodamine B assay; settings: UACC-62, 48 h; procedure, shortened: as §2
LOX IMVI = assay: Growth inhibition of human LOXIMVI cells after 48 hrs by sulforhodamine B assay; procedure, shortened: as §1
OVCAR-3 = assay: Growth inhibition of human OVCAR-3 cells after 48 hrs by sulforhodamine B assay; settings: OVCAR-3, 48 h; procedure, shortened: as §1
HOP-62 = assay: Growth inhibition of human HOP62 cells after 48 hrs by sulforhodamine B assay; settings: HOP-62, 48 h; procedure, shortened: as §1
SW-620 = assay: Growth inhibition of human SW620 cells after 48 hrs by sulforhodamine B assay; settings: SW-620, 48 h; procedure, shortened: as §2
SK-MEL-28 = assay: Growth inhibition of human SK-MEL-28 cells after 48 hrs by sulforhodamine B assay; settings: SK-MEL-28, 48 h; procedure, shortened: as §1
OVCAR-8 = assay: Growth inhibition of human OVCAR8 cells after 48 hrs by sulforhodamine B assay; settings: OVCAR-8, 48 h; procedure, shortened: as §1
NCI-H522 = assay: Growth inhibition of human NCI-H522 cells after 48 hrs by sulforhodamine B assay; settings: NCI-H522, 48 h; procedure, shortened: as §1
SF-268 [6] = assay: Anticancer activity against human SF268 cells assessed as cell growth at 100 uM after 48 hrs by sulforhodamine B assay; settings: SF-268, 48 h, read-out: Activity
UO-31 = assay: Growth inhibition of human UO31 cells after 48 hrs by sulforhodamine B assay; settings: UO-31, 48 h; procedure, shortened: as §2
[7] = read-out: pLC50 (the source's name) (converted)

Nc1cc(N)c2nc(-c3ccccc3)c(Oc3ccc(Cl)c(Cl)c3)nc2c1
GI50 (K562): 3.55 µM
LC50 (K562): > 100 µM
TGI (K562; read-out: pTGI (converted)): > 100 µM
GI50 (MDA-MB-435): 5.01 µM
CC50 (MDA-MB-435; [7]): 93.3 µM
TGI (MDA-MB-435; read-out: pTGI (converted)): 20.9 µM
GI50 (SNB-19): 20.9 µM
LC50 (SNB-19): > 100 µM
TGI (SNB-19; read-out: pTGI (converted)): 52.5 µM
GI50 (MCF7 [1]): 14.1 µM
CC50 (MCF7 [1]; [7]): > 100 µM
TGI (MCF7 [1]; read-out: pTGI (converted)): 70.8 µM
GI50 (NCI/ADR-RES): 11.7 µM
CC50 (NCI/ADR-RES; [7]): > 100 µM
TGI (NCI/ADR-RES; read-out: pTGI (converted)): 36.3 µM
growth at 100 µM (NCI-H460): 0%
growth at 100 µM (MCF7 [2]): 2%
GI50 (M14): 14.1 µM
CC50 (M14; [7]): > 100 µM
TGI (M14; read-out: pTGI (converted)): 70.8 µM
GI50 (CAKI-1): 15.8 µM
CC50 (CAKI-1; [7]): > 100 µM
TGI (CAKI-1; read-out: pTGI (converted)): > 100 µM
GI50 (HL-60(TB)): 5.13 µM
LC50 (HL-60(TB)): > 100 µM
TGI (HL-60(TB); read-out: pTGI (converted)): > 100 µM
GI50 (IGROV-1): 11.5 µM
CC50 (IGROV-1; [7]): 91.2 µM
TGI (IGROV-1; read-out: pTGI (converted)): 32.4 µM
GI50 (OVCAR-4): 33.1 µM
CC50 (OVCAR-4; [7]): > 100 µM
TGI (OVCAR-4; read-out: pTGI (converted)): > 100 µM
GI50 (SF-268 [3]): 17 µM
LC50 (SF-268 [3]): > 100 µM
TGI (SF-268 [3]; read-out: pTGI (converted)): 52.5 µM
GI50 (786-0): 12.6 µM
CC50 (786-0; [7]): > 100 µM
TGI (786-0; read-out: pTGI (converted)): 44.7 µM
GI50 (U-251): 12 µM
LC50 (50% net cell kill) (U-251): 83.2 µM
TGI (U-251; read-out: pTGI (converted)): 31.6 µM
GI50 (PC-3): 3.02 µM
CC50 (PC-3; [7]): > 100 µM
TGI (PC-3; read-out: pTGI (converted)): 14.5 µM
GI50 (NCI-H322M): 21.4 µM
LC50 (NCI-H322M): > 100 µM
TGI (NCI-H322M; read-out: pTGI (converted)): 58.9 µM
GI50 [4]: 10.7 µM
CC50 [4, 7]: > 100 µM
TGI ([4]; read-out: pTGI (converted)): 33.9 µM
GI50 [5]: 3.47 µM
LC50 [5]: > 100 µM
TGI ([5]; read-out: pTGI (converted)): > 100 µM
GI50 (UACC-62): 16.2 µM
CC50 (UACC-62; [7]): > 100 µM
TGI (UACC-62; read-out: pTGI (converted)): 47.9 µM
GI50 (LOX IMVI): 16.2 µM
LC50 (LOX IMVI): 72.4 µM
TGI (LOX IMVI; read-out: pTGI (converted)): 33.9 µM
GI50 (OVCAR-3): 10.7 µM
CC50 (OVCAR-3; [7]): 66.1 µM
TGI (OVCAR-3; read-out: pTGI (converted)): 26.9 µM
GI50 (HOP-62): 17 µM
LC50 (HOP-62): 85.1 µM
TGI (HOP-62; read-out: pTGI (converted)): 38 µM
GI50 (SW-620): 9.77 µM
CC50 (SW-620; [7]): 91.2 µM
TGI (SW-620; read-out: pTGI (converted)): 30.2 µM
GI50 (SK-MEL-28): 21.4 µM
CC50 (SK-MEL-28; [7]): > 100 µM
TGI (SK-MEL-28; read-out: pTGI (converted)): 64.6 µM
GI50 (OVCAR-8): 28.2 µM
CC50 (OVCAR-8; [7]): > 100 µM
TGI (OVCAR-8; read-out: pTGI (converted)): 89.1 µM
GI50 (NCI-H522): 8.32 µM
LC50 (NCI-H522): > 100 µM
TGI (NCI-H522; read-out: pTGI (converted)): 33.9 µM
growth at 100 µM (SF-268 [6]): 0%
GI50 (UO-31): 4.07 µM
CC50 (UO-31; [7]): > 100 µM
TGI (UO-31; read-out: pTGI (converted)): > 100 µM
